In ChEMBL document CHEMBL4680121, “Development of (4-methoxyphenyl)-1H-tetrazol-5-amine regioisomers as a new class of selective antitubercular agents” (Eur J Med Chem, 2020):

Key:
Klebsiella pneumoniae = assay: Antibacterial activity against Klebsiella pneumoniae ATCC 10031 assessed as bacterial growth inhibition measured after 18 hrs by two-fold serial microdilution method; type: functional
How it was run: (§1)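 Two-fold serial broth microdilution in MH II medium following modified CLSI procedures. Compounds were dissolved in DMSO and diluted in medium to at most 1% solvent, tested from 0.03125 to 512 μg/ml. Final inoculum 10^6 CFU/ml. MIC was taken as the lowest concentration with no visible growth after 18 h at 35 °C.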

Staphylococcus aureus [1] = assay: Antibacterial activity against Staphylococcus aureus NCTC 4163 assessed as bacterial growth inhibition measured after 18 hrs by two-fold serial microdilution method; type: functional; how it was run: as §1
[2] = test system: Mycobacterium tuberculosis; assay: Antitubercular activity against Mycobacterium tuberculosis H37Rv ATCC 25618 assessed as inhibition of microbial growth by classical test tube method; type: functional
How it was run: (§2)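 Classical test-tube serial dilution in Youmans' modified Proskauer–Beck liquid medium with 10% bovine serum. Inoculum came from 14-day-old cultures. Compounds were given as DMSO solutions (stock 10 mg/ml), diluted geometrically in medium to 3.1–100 µg/ml, and incubated at 37 °C. MIC is the minimum concentration inhibiting growth relative to a no-compound control.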

[3] = test system: Mycobacterium tuberculosis; assay: Antitubercular activity against Mycobacterium tuberculosis Spec.192 assessed as inhibition of microbial growth by classical test tube method; type: functional; how it was run: as §2
Escherichia coli = assay: Antibacterial activity against Escherichia coli ATCC 25922 assessed as bacterial growth inhibition measured after 18 hrs by two-fold serial microdilution method; type: functional; how it was run: as §1
[4] = test system: Staphylococcus epidermidis; assay: Antibacterial activity against Staphylococcus epidermidis ATCC 1457 assessed as bacterial growth inhibition measured after 18 hrs by two-fold serial microdilution method; type: functional; how it was run: as §1
Pseudomonas aeruginosa [5] = assay: Antibacterial activity against Pseudomonas aeruginosa PAO1 assessed as bacterial growth inhibition measured after 18 hrs by two-fold serial microdilution method; type: functional; how it was run: as §1
Staphylococcus aureus [6] = assay: Antibacterial activity against Staphylococcus aureus ATCC 6538 assessed as bacterial growth inhibition measured after 18 hrs by two-fold serial microdilution method; type: functional; how it was run: as §1
[7] = test system: Staphylococcus epidermidis; assay: Antibacterial activity against Staphylococcus epidermidis ATCC 35984/RP62A assessed as bacterial growth inhibition measured after 18 hrs by two-fold serial microdilution method; type: functional; how it was run: as §1
[8] = test system: Staphylococcus epidermidis; assay: Antibacterial activity against Staphylococcus epidermidis ATCC 12228 assessed as bacterial growth inhibition measured after 18 hrs by two-fold serial microdilution method; type: functional; how it was run: as §1
Pseudomonas aeruginosa [9] = assay: Antibacterial activity against Pseudomonas aeruginosa NCTC 6749 assessed as bacterial growth inhibition measured after 18 hrs by two-fold serial microdilution method; type: functional; how it was run: as §1
Proteus vulgaris = assay: Antibacterial activity against Proteus vulgaris NCTC 4635 assessed as bacterial growth inhibition measured after 18 hrs by two-fold serial microdilution method; type: functional; how it was run: as §1
[10] = test system: Mycobacterium intracellulare; assay: Antimycobacterial activity against Mycobacterium intracellulare assessed as inhibition of microbial growth incubated for 1 week by MABA method; type: functional; details: 168 h, time 1 weeks
How it was run: (§3)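 Microplate Alamar Blue assay using two-fold serial microdilution in Middlebrook 7H9 broth with 10% OADC, compounds 0.125–512 µg/ml from DMSO stocks. Inoculum came from fresh LJ culture, was adjusted to McFarland 1 and diluted 1:20. Plates were incubated 1 week at 37 °C, Alamar blue was added and plates were re-incubated 24 h. MIC was the lowest concentration preventing the blue-to-pink change. Each plate carried growth and sterile controls.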

V79 [11] = assay: Cytotoxicity against Chinese Hamster V79 cells assessed as reduction in cell viability at 100 uM measured after 72 hrs by MTT assay; type: cell-based, Cricetulus griseus; details: v79, 72 h
How it was run: (§4)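 MTT viability assay on cells grown in DMEM with 10% heat-inactivated FBS, penicillin/streptomycin and 20 mM HEPES at 37 °C/5% CO2. Cells were seeded at 1×10^4 per well and allowed to adhere for 24 h, then the medium was refreshed. Compounds were added at 20–140 μM for 72 h at 37 °C, followed by MTT (0.5 mg/mL in serum-free medium) for 4 h. Untreated cells served as control. IC50 is the concentration giving 50% growth inhibition versus control.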

V79 [12] = assay: Cytotoxicity against Chinese Hamster V79 cells assessed as reduction in cell viability measured after 72 hrs by MTT assay; type: cell-based; details: Cricetulus griseus, V79, 72 h; how it was run: as §4
HaCaT [13] = assay: Cytotoxicity against human HaCaT cells assessed as reduction in cell viability at 100 uM measured after 72 hrs by MTT assay; type: cell-based; how it was run: as §4
HaCaT [14] = assay: Cytotoxicity against human HaCaT cells assessed as reduction in cell viability measured after 72 hrs by MTT assay; type: cell-based; how it was run: as §4
Mycobacterium kansasii = assay: Antibacterial activity against Mycobacterium kansasii assessed as inhibition of microbial growth incubated for 1 week by MABA method; type: functional; details: 168 h, time 1 weeks; how it was run: as §3
[15] = test system: Mycolicibacterium fortuitum; assay: Antibacterial activity against Mycobacterium fortuitum assessed as inhibition of microbial growth incubated for 1 week by MABA method; type: functional; details: 168 h, time 1 weeks; how it was run: as §3
[16] = test system: Mycobacterium tuberculosis; assay: Antitubercular activity against Mycobacterium tuberculosis Spec.192 assessed as inhibition of microbial growth incubated for 1 week by MABA method; type: functional; details: Mycobacterium tuberculosis, 192, 168 h; time 1 weeks
How it was run: (§5)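 Microplate Alamar Blue assay in Middlebrook 7H9 broth with 10% OADC. Inoculum from fresh LJ culture was adjusted to McFarland 1 and diluted 1:20. DMSO stocks were two-fold serially diluted to final 0.125–512 µg/ml, with growth and sterile controls. Plates ran 1 week at 37 °C, then Alamar blue was added for 24 h. MIC is the lowest concentration preventing the blue-to-pink change.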

[17] = test system: Mycobacterium scrofulaceum; assay: Antibacterial activity against Mycobacterium scrofulaceum assessed as inhibition of microbial growth incubated for 1 week by MABA method; type: functional; details: 168 h, time 1 weeks; how it was run: as §3
[18] = test system: Mycobacterium tuberculosis; assay: Antitubercular activity against Mycobacterium tuberculosis H37Rv ATCC 25618 assessed as inhibition of microbial growth incubated for 1 week by MABA method; type: functional; details: H37Rv ATCC 25618, 168 h, time 1 weeks; how it was run: as §5
Mycobacterium xenopi = assay: Antibacterial activity against Mycobacterium xenopi assessed as inhibition of microbial growth incubated for 1 week by MABA method; type: functional; details: 168 h, time 1 weeks; how it was run: as §3
Mycobacterium avium = assay: Antimycobacterial activity against Mycobacterium avium assessed as inhibition of microbial growth incubated for 1 week by MABA method; type: functional; details: 168 h, time 1 weeks; how it was run: as §5
[19] = test system: Mycobacterium scrofulaceum; assay: Potency index, ratio of isoniazid MIC to test compound MIC for antibacterial activity against Mycobacterium scrofulaceum assessed as inhibition of microbial growth incubated for 1 week by MABA method; type: functional; details: time 1 weeks

`COc1ccc(NC(=S)Nc2ccccc2Cl)cc1` gave an MIC (Klebsiella pneumoniae) greater than 256 µg/mL, an MIC (Staphylococcus aureus [1]) greater than 256 µg/mL and an MIC [2] of 25 µg/mL. It also gave an MIC [3] of 25 µg/mL, an MIC (Escherichia coli) greater than 256 µg/mL and an MIC [4] greater than 256 µg/mL. The MIC (Pseudomonas aeruginosa [5]) was greater than 256 µg/mL, the MIC (Staphylococcus aureus [6]) was greater than 256 µg/mL and the MIC [7] was greater than 256 µg/mL. It also gave an MIC [8] greater than 256 µg/mL, an MIC (Pseudomonas aeruginosa [9]) greater than 256 µg/mL and an MIC (Proteus vulgaris) greater than 256 µg/mL.
For `COc1ccc(Nc2nnnn2-c2ccc(Br)cc2)cc1`, the MIC [10] was 256 µg/mL, the Activity (V79 [11]) was “Non-Toxic” and the MIC (Klebsiella pneumoniae) was greater than 256 µg/mL. The IC50 (V79 [12]) was 125 µM, the MIC (Staphylococcus aureus [1]) was greater than 256 µg/mL and the Activity (HaCaT [13]) was “Non-Toxic”. It also gave an IC50 (HaCaT [14]) of 103 µM, an MIC (Mycobacterium kansasii) of 512 µg/mL and an MIC [15] greater than 512 µg/mL. The MIC (Escherichia coli) was greater than 256 µg/mL, the MIC [16] was 16 µg/mL and the MIC [4] was greater than 256 µg/mL. It also gave an MIC (Pseudomonas aeruginosa [5]) greater than 256 µg/mL, an MIC (Staphylococcus aureus [6]) greater than 256 µg/mL and an MIC [17] of 256 µg/mL. It also gave an MIC [7] greater than 256 µg/mL, an MIC [18] of 16 µg/mL and an MIC (Mycobacterium xenopi) of 512 µg/mL. It also gave an MIC [8] greater than 256 µg/mL, an MIC (Mycobacterium avium) greater than 512 µg/mL and an MIC (Pseudomonas aeruginosa [9]) greater than 256 µg/mL. It also gave an MIC (Proteus vulgaris) greater than 256 µg/mL.
`COc1ccc(NC(=S)Nc2cccc(F)c2)cc1` gave an MIC (Klebsiella pneumoniae) greater than 256 µg/mL, an MIC (Staphylococcus aureus [1]) greater than 256 µg/mL and an MIC [2] of 50 µg/mL. For the same compound, the MIC [3] was 100 µg/mL, the MIC (Escherichia coli) was greater than 256 µg/mL and the MIC [4] was greater than 256 µg/mL. It also gave an MIC (Pseudomonas aeruginosa [5]) greater than 256 µg/mL, an MIC (Staphylococcus aureus [6]) greater than 256 µg/mL and an MIC [7] greater than 256 µg/mL. The MIC [8] was greater than 256 µg/mL, the MIC (Pseudomonas aeruginosa [9]) was greater than 256 µg/mL and the MIC (Proteus vulgaris) was greater than 256 µg/mL.
`COc1ccc(Nc2nnnn2-c2cccc(F)c2)cc1` was tested, and the MIC [10] was 64 µg/mL, the Activity (V79 [11]) was “Non-Toxic” and the MIC (Klebsiella pneumoniae) was greater than 256 µg/mL. For the same compound, the IC50 (V79 [12]) was 123 µM, the Ratio [19] was 4 and the MIC (Staphylococcus aureus [1]) was greater than 256 µg/mL. The Activity (HaCaT [13]) was “Non-Toxic”, the IC50 (HaCaT [14]) was 101 µM and the MIC (Mycobacterium kansasii) was 256 µg/mL. For the same compound, the MIC [15] was 256 µg/mL, the MIC (Escherichia coli) was greater than 256 µg/mL and the MIC [16] was 16 µg/mL. The MIC [4] was greater than 256 µg/mL, the MIC (Pseudomonas aeruginosa [5]) was greater than 256 µg/mL and the MIC (Staphylococcus aureus [6]) was greater than 256 µg/mL. For the same compound, the MIC [17] was 16 µg/mL, the MIC [7] was greater than 256 µg/mL and the MIC [18] was 16 µg/mL. The MIC (Mycobacterium xenopi) was 128 µg/mL, the MIC [8] was greater than 256 µg/mL and the MIC (Mycobacterium avium) was 128 µg/mL. The MIC (Pseudomonas aeruginosa [9]) was greater than 256 µg/mL and the MIC (Proteus vulgaris) was greater than 256 µg/mL.
For `COc1ccc(NC(=S)Nc2ccccc2F)cc1`, the MIC (Klebsiella pneumoniae) was greater than 256 µg/mL, the MIC (Staphylococcus aureus [1]) was greater than 256 µg/mL and the MIC [2] was 50 µg/mL. For the same compound, the MIC [3] was 50 µg/mL, the MIC (Escherichia coli) was greater than 256 µg/mL and the MIC [4] was greater than 256 µg/mL. The MIC (Pseudomonas aeruginosa [5]) was greater than 256 µg/mL, the MIC (Staphylococcus aureus [6]) was greater than 256 µg/mL and the MIC [7] was greater than 256 µg/mL. The MIC [8] was greater than 256 µg/mL, the MIC (Pseudomonas aeruginosa [9]) was greater than 256 µg/mL and the MIC (Proteus vulgaris) was greater than 256 µg/mL.
In the case of `CC[C@@H](CO)NCCN[C@@H](CC)CO` [ETHAMBUTOL], the MIC [2] is reported as less than 3.1 µg/mL, the MIC [3] is reported as less than 3.1 µg/mL and the MIC [16] is reported as 2 µg/mL. For the same compound, the MIC [18] was 2 µg/mL.
`NNC(=O)c1ccncc1` [ISONIAZID] gave an MIC [10] of 64 µg/mL, an MIC [2] of 6.25 µg/mL and an MIC [3] of 6.25 µg/mL. The MIC (Mycobacterium kansasii) was 32 µg/mL, the MIC [15] was 128 µg/mL and the MIC [16] was 0.125 µg/mL. For the same compound, the MIC [17] was 64 µg/mL, the MIC [18] was 0.125 µg/mL and the MIC (Mycobacterium xenopi) was 64 µg/mL. For the same compound, the MIC (Mycobacterium avium) was 32 µg/mL.
`CO[C@H]1/C=C/O[C@@]2(C)Oc3c(C)c(O)c4c(O)c(c(/C=N/N5CCN(C)CC5)c(O)c4c3C2=O)NC(=O)/C(C)=C\C=C\[C@H](C)[C@H](O)[C@@H](C)[C@@H](O)[C@@H](C)[C@H](OC(C)=O)[C@@H]1C` [RIFAMPIN] gave an MIC [2] of less than 3.1 µg/mL, an MIC [3] of less than 3.1 µg/mL and an MIC [16] of 1 µg/mL. The MIC [18] was 1 µg/mL.
In the case of `CN[C@@H]1[C@H](O[C@H]2[C@H](O[C@H]3[C@H](O)[C@@H](O)[C@H](N=C(N)N)[C@@H](O)[C@@H]3N=C(N)N)O[C@@H](C)[C@]2(O)C=O)O[C@@H](CO)[C@H](O)[C@H]1O` [STREPTOMYCIN], the MIC [2] is reported as less than 3.1 µg/mL, the MIC [3] is reported as less than 3.1 µg/mL and the MIC [16] is reported as 1 µg/mL. The MIC [18] was 1 µg/mL.
